Assay results reported in ChEMBL document CHEMBL3758117, “Discovery of indeno[1,2-b]quinoxaline derivatives as potential anticancer agents” (Eur J Med Chem, 2016).
Activity calls are given as the source filed them. The calls are words filed in the database; no cut-off is given here.

Tested on: Escherichia coli
Assay: Binding affinity to Escherichia coli negative supercoiled pBR322 DNA at 10 uM after 12 hrs by ethidium bromide staining based agarose gel electrophoresis
Settings: not given
Procedure, shortened: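 Negatively supercoiled pBR322 (400 ng) in TE buffer pH 8.0 was incubated with compound at 10 μM for 12 h at room temperature. Loading buffer with sarkosyl was added. Samples were run on 1% agarose at 6 V/cm for 2.5 h in TAE pH 8.5, stained with ethidium bromide and photographed under UV.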

SMILES	Activity
Cl.c1ccc2c(c1)/C(=N\OCCN1CCCC1)c1nc3ccccc3nc1-2	inactive
CN(C)CCCO/N=C/c1cccc2nc3c(nc12)-c1ccccc1/C3=N\OCCCN(C)C.Cl	inactive
Cc1cccc2nc3c(nc12)-c1ccccc1/C3=N\OCCCN(C)C.Cl	inactive
O=C1c2ccccc2-c2nc3c(C(=O)NCCN4CCCC4)cccc3nc21	inactive
C(=N\OCCN1CCCC1)/c1cccc2nc3c(nc12)-c1ccccc1/C3=N\OCCN1CCCC1.Cl	Active

Tested on: MDA-MB-231
Assay: Antiproliferative activity against human MDA-MB-231 cells after 72 hrs by XTT assay
Assay type: functional, cell-based
Settings: MDA-MB-231, 72 h
Procedure, shortened: (§1)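 Cells kept as monolayers in DMEM with 10% FBS, penicillin, streptomycin and amphotericin at 37°C, 5% CO2. Seeded at 5 x 10³ cells/well and exposed to compound for 72 h in medium with 10% FBS. XTT plus electron-coupling reagent added, 4 h at 37°C, absorbance read at 492 nm. Percent of control growth uses mean absorbance (n = 3). The 50% value is taken from the linear portion of the curve.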

SMILES	IC50
Cl.c1ccc2c(c1)/C(=N\OCCN1CCCC1)c1nc3ccccc3nc1-2	4.92 µM
CN(C)CCCO/N=C/c1cccc2nc3c(nc12)-c1ccccc1/C3=N\OCCCN(C)C.Cl	7.03 µM
Cc1cccc2nc3c(nc12)-c1ccccc1/C3=N\OCCCN(C)C.Cl	6.84 µM
O=C1c2ccccc2-c2nc3c(C(=O)NCCN4CCCC4)cccc3nc21	6.55 µM
C(=N\OCCN1CCCC1)/c1cccc2nc3c(nc12)-c1ccccc1/C3=N\OCCN1CCCC1.Cl	1.01 µM

Tested on: not listed separately
Assay: Antiproliferative activity against human H1299 cells after 72 hrs by XTT assay
Assay type: functional, cell-based
Settings: NCI-H1299, 72 h
Procedure, shortened: as §1

SMILES	IC50
Cl.c1ccc2c(c1)/C(=N\OCCN1CCCC1)c1nc3ccccc3nc1-2	7.03 µM
CN(C)CCCO/N=C/c1cccc2nc3c(nc12)-c1ccccc1/C3=N\OCCCN(C)C.Cl	5.1 µM
Cc1cccc2nc3c(nc12)-c1ccccc1/C3=N\OCCCN(C)C.Cl	7.26 µM
O=C1c2ccccc2-c2nc3c(C(=O)NCCN4CCCC4)cccc3nc21	11.2 µM
C(=N\OCCN1CCCC1)/c1cccc2nc3c(nc12)-c1ccccc1/C3=N\OCCN1CCCC1.Cl	6.02 µM

Tested on: not listed separately
Assay: Antiproliferative activity against human PC3 cells after 72 hrs by XTT assay
Assay type: functional, cell-based
Settings: PC-3, 72 h
Procedure, shortened: as §1

SMILES	IC50
Cl.c1ccc2c(c1)/C(=N\OCCN1CCCC1)c1nc3ccccc3nc1-2	8.51 µM
CN(C)CCCO/N=C/c1cccc2nc3c(nc12)-c1ccccc1/C3=N\OCCCN(C)C.Cl	6.27 µM
Cc1cccc2nc3c(nc12)-c1ccccc1/C3=N\OCCCN(C)C.Cl	7.01 µM
O=C1c2ccccc2-c2nc3c(C(=O)NCCN4CCCC4)cccc3nc21	12 µM
C(=N\OCCN1CCCC1)/c1cccc2nc3c(nc12)-c1ccccc1/C3=N\OCCN1CCCC1.Cl	5.17 µM

Tested on: not listed separately
Assay: Antiproliferative activity against human HuH7 cells after 72 hrs by XTT assay
Assay type: functional, cell-based
Settings: Huh-7, 72 h
Procedure, shortened: as §1

SMILES	IC50
Cl.c1ccc2c(c1)/C(=N\OCCN1CCCC1)c1nc3ccccc3nc1-2	6.46 µM
CN(C)CCCO/N=C/c1cccc2nc3c(nc12)-c1ccccc1/C3=N\OCCCN(C)C.Cl	7.19 µM
Cc1cccc2nc3c(nc12)-c1ccccc1/C3=N\OCCCN(C)C.Cl	5.88 µM
O=C1c2ccccc2-c2nc3c(C(=O)NCCN4CCCC4)cccc3nc21	8.51 µM
C(=N\OCCN1CCCC1)/c1cccc2nc3c(nc12)-c1ccccc1/C3=N\OCCN1CCCC1.Cl	0.78 µM

Tested on: MRC5
Assay: Antiproliferative activity against human MRC5 cells after 72 hrs by XTT assay
Assay type: cell-based
Settings: MRC5, 72 h
Procedure, shortened: as §1

SMILES	IC50
Cl.c1ccc2c(c1)/C(=N\OCCN1CCCC1)c1nc3ccccc3nc1-2	17.7 µM
CN(C)CCCO/N=C/c1cccc2nc3c(nc12)-c1ccccc1/C3=N\OCCCN(C)C.Cl	6.56 µM
Cc1cccc2nc3c(nc12)-c1ccccc1/C3=N\OCCCN(C)C.Cl	7.86 µM
O=C1c2ccccc2-c2nc3c(C(=O)NCCN4CCCC4)cccc3nc21	7.99 µM
C(=N\OCCN1CCCC1)/c1cccc2nc3c(nc12)-c1ccccc1/C3=N\OCCN1CCCC1.Cl	0.91 µM

Tested on: MRC5
Assay: Selectivity index, ratio of IC50 for human MRC5 cells to IC50 for human MDA-MB-231 cells
Assay type: functional
Settings: not given

SMILES	Ratio IC50
Cl.c1ccc2c(c1)/C(=N\OCCN1CCCC1)c1nc3ccccc3nc1-2	3.59
CN(C)CCCO/N=C/c1cccc2nc3c(nc12)-c1ccccc1/C3=N\OCCCN(C)C.Cl	0.93
Cc1cccc2nc3c(nc12)-c1ccccc1/C3=N\OCCCN(C)C.Cl	1.13
O=C1c2ccccc2-c2nc3c(C(=O)NCCN4CCCC4)cccc3nc21	1.22
C(=N\OCCN1CCCC1)/c1cccc2nc3c(nc12)-c1ccccc1/C3=N\OCCN1CCCC1.Cl	0.9

Tested on: not listed separately
Assay: Selectivity index, ratio of IC50 for human MRC5 cells to IC50 for human H1299 cells
Assay type: functional
Settings: not given

SMILES	Ratio IC50
Cl.c1ccc2c(c1)/C(=N\OCCN1CCCC1)c1nc3ccccc3nc1-2	2.51
CN(C)CCCO/N=C/c1cccc2nc3c(nc12)-c1ccccc1/C3=N\OCCCN(C)C.Cl	1.29
Cc1cccc2nc3c(nc12)-c1ccccc1/C3=N\OCCCN(C)C.Cl	1.08
O=C1c2ccccc2-c2nc3c(C(=O)NCCN4CCCC4)cccc3nc21	0.71
C(=N\OCCN1CCCC1)/c1cccc2nc3c(nc12)-c1ccccc1/C3=N\OCCN1CCCC1.Cl	0.15

Tested on: MRC5
Assay: Selectivity index, ratio of IC50 for human MRC5 cells to IC50 for human PC3 cells
Assay type: functional
Settings: not given

SMILES	Ratio IC50
Cl.c1ccc2c(c1)/C(=N\OCCN1CCCC1)c1nc3ccccc3nc1-2	2.07
CN(C)CCCO/N=C/c1cccc2nc3c(nc12)-c1ccccc1/C3=N\OCCCN(C)C.Cl	1.05
Cc1cccc2nc3c(nc12)-c1ccccc1/C3=N\OCCCN(C)C.Cl	1.12
O=C1c2ccccc2-c2nc3c(C(=O)NCCN4CCCC4)cccc3nc21	0.67
C(=N\OCCN1CCCC1)/c1cccc2nc3c(nc12)-c1ccccc1/C3=N\OCCN1CCCC1.Cl	0.18

Tested on: Huh-7
Assay: Selectivity index, ratio of IC50 for human MRC5 cells to IC50 for human HuH7 cells
Assay type: functional
Settings: not given

SMILES	Ratio IC50
Cl.c1ccc2c(c1)/C(=N\OCCN1CCCC1)c1nc3ccccc3nc1-2	2.73
CN(C)CCCO/N=C/c1cccc2nc3c(nc12)-c1ccccc1/C3=N\OCCCN(C)C.Cl	0.91
Cc1cccc2nc3c(nc12)-c1ccccc1/C3=N\OCCCN(C)C.Cl	1.34
O=C1c2ccccc2-c2nc3c(C(=O)NCCN4CCCC4)cccc3nc21	0.94
C(=N\OCCN1CCCC1)/c1cccc2nc3c(nc12)-c1ccccc1/C3=N\OCCN1CCCC1.Cl	1.17

Target: T1, DNA topoisomerase 1 (Homo sapiens) (UniProt P11387)
T1 sequence (whole entry): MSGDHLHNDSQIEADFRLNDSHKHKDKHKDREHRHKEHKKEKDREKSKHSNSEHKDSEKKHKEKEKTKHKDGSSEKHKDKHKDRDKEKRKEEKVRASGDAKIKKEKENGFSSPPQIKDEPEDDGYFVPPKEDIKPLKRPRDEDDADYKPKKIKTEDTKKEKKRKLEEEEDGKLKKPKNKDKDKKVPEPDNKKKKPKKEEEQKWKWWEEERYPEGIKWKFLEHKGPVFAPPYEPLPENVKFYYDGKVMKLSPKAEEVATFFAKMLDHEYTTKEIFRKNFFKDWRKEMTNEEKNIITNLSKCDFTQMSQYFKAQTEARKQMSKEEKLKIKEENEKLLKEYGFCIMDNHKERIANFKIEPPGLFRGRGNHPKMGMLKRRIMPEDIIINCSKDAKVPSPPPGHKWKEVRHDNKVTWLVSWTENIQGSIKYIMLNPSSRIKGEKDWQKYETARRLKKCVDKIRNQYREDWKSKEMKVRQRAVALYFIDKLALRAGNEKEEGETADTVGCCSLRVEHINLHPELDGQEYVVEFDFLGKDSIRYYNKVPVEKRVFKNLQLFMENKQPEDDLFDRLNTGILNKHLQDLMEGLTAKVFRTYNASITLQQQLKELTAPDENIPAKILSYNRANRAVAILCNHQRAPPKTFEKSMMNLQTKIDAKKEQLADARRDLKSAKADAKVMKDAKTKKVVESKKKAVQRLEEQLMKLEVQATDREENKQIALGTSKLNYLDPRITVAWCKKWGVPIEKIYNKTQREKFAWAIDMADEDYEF
Assay: Inhibition of human DNA topoisomerase 1-mediated relaxation of supercoiled pBR322 DNA at 100 uM after 30 mins by ethidium bromide staining based agarose gel electrophoresis
Settings: not given
Procedure, shortened: (§2)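 Human topo I or topo II (2 units) was reacted with 0.2 μg supercoiled pBR322 in 20 μl Tris-HCl pH 7.5 containing KCl, DTT, EDTA, MgCl2 and BSA, with DMSO held at 0.5%, for 30 min at 37°C. The reaction was stopped with SDS. Samples were run on 1% agarose in Tris-acetate/EDTA at 1.5 V/cm for 2-3 h and stained with ethidium bromide. Relaxation was quantified by densitometry of the supercoiled band area.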

SMILES	topoisomerase 1 inhibition (active/inactive)
Cl.c1ccc2c(c1)/C(=N\OCCN1CCCC1)c1nc3ccccc3nc1-2	Active
CN(C)CCCO/N=C/c1cccc2nc3c(nc12)-c1ccccc1/C3=N\OCCCN(C)C.Cl	Active
Cc1cccc2nc3c(nc12)-c1ccccc1/C3=N\OCCCN(C)C.Cl	Active
O=C1c2ccccc2-c2nc3c(C(=O)NCCN4CCCC4)cccc3nc21	Active
C(=N\OCCN1CCCC1)/c1cccc2nc3c(nc12)-c1ccccc1/C3=N\OCCN1CCCC1.Cl	Active

Target: T1, DNA topoisomerase 1 (Homo sapiens)
Assay: Inhibition of human DNA topoisomerase 1-mediated relaxation of supercoiled pBR322 DNA at 10 uM after 30 mins by ethidium bromide staining based agarose gel electrophoresis
Settings: not given
Procedure, shortened: as §2

SMILES	inhibition
Cl.c1ccc2c(c1)/C(=N\OCCN1CCCC1)c1nc3ccccc3nc1-2	Active
CN(C)CCCO/N=C/c1cccc2nc3c(nc12)-c1ccccc1/C3=N\OCCCN(C)C.Cl	Active
Cc1cccc2nc3c(nc12)-c1ccccc1/C3=N\OCCCN(C)C.Cl	Active
O=C1c2ccccc2-c2nc3c(C(=O)NCCN4CCCC4)cccc3nc21	Active
C(=N\OCCN1CCCC1)/c1cccc2nc3c(nc12)-c1ccccc1/C3=N\OCCN1CCCC1.Cl	Active

Target: DNA topoisomerase 2-alpha (Homo sapiens) (UniProt P11388)
Assay: Inhibition of human DNA topoisomerase 2-mediated relaxation of supercoiled pBR322 DNA at 100 uM after 30 mins by ethidium bromide staining based agarose gel electrophoresis
Settings: not given
Procedure, shortened: as §2

Sequence of DNA topoisomerase 2-alpha (Homo sapiens) (P11388 whole entry): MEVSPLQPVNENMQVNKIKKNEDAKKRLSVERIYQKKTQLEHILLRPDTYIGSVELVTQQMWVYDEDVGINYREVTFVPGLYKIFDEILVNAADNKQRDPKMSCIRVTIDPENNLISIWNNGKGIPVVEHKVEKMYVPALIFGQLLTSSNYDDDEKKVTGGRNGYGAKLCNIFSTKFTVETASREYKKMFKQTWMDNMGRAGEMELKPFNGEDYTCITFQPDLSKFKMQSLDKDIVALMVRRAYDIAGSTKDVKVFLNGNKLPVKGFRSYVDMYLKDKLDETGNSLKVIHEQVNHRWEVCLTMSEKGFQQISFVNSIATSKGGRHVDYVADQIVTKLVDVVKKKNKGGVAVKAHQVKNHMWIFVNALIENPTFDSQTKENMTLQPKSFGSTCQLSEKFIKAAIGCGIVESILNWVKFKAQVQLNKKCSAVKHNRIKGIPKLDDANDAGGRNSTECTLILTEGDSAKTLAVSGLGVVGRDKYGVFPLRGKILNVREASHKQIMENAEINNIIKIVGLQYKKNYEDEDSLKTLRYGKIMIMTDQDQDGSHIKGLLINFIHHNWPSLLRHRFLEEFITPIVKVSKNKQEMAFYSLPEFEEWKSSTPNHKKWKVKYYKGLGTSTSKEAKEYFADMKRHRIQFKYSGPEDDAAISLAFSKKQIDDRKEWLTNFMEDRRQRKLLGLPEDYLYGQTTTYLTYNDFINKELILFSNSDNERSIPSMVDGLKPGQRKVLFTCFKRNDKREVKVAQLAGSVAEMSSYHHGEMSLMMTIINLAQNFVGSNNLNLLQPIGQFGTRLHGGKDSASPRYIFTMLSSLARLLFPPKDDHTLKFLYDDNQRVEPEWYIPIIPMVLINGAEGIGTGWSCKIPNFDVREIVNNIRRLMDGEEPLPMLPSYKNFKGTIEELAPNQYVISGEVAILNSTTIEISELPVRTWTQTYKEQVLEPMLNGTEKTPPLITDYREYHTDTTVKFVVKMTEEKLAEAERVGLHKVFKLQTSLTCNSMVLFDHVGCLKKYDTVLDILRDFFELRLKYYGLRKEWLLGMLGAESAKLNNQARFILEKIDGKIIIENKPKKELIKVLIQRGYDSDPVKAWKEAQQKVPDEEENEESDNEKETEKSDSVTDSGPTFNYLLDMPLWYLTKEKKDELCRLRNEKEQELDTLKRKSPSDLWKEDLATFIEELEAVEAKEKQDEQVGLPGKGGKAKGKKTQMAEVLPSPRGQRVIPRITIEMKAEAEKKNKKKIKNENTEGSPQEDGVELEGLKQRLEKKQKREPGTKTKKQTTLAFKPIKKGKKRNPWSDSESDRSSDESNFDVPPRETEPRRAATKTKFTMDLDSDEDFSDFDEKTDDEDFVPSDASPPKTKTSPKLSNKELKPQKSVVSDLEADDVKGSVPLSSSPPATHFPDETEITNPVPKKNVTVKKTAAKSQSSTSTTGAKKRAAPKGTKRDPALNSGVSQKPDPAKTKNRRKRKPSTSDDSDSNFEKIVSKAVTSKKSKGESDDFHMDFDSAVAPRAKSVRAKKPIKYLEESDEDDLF

SMILES	inhibition call (active/not active)
Cl.c1ccc2c(c1)/C(=N\OCCN1CCCC1)c1nc3ccccc3nc1-2	Active
CN(C)CCCO/N=C/c1cccc2nc3c(nc12)-c1ccccc1/C3=N\OCCCN(C)C.Cl	Active
Cc1cccc2nc3c(nc12)-c1ccccc1/C3=N\OCCCN(C)C.Cl	Active
O=C1c2ccccc2-c2nc3c(C(=O)NCCN4CCCC4)cccc3nc21	Active
C(=N\OCCN1CCCC1)/c1cccc2nc3c(nc12)-c1ccccc1/C3=N\OCCN1CCCC1.Cl	Active

Target: DNA topoisomerase 2-alpha (Homo sapiens) (UniProt P11388)
Assay: Inhibition of human DNA topoisomerase 2-mediated relaxation of supercoiled pBR322 DNA at 10 uM after 30 mins by ethidium bromide staining based agarose gel electrophoresis
Settings: not given
Procedure, shortened: as §2

SMILES	topoisomerase 2 inhibition (active/not active)
Cl.c1ccc2c(c1)/C(=N\OCCN1CCCC1)c1nc3ccccc3nc1-2	inactive
CN(C)CCCO/N=C/c1cccc2nc3c(nc12)-c1ccccc1/C3=N\OCCCN(C)C.Cl	Active
Cc1cccc2nc3c(nc12)-c1ccccc1/C3=N\OCCCN(C)C.Cl	inactive
O=C1c2ccccc2-c2nc3c(C(=O)NCCN4CCCC4)cccc3nc21	inactive
C(=N\OCCN1CCCC1)/c1cccc2nc3c(nc12)-c1ccccc1/C3=N\OCCN1CCCC1.Cl	Active
